Test results reported in paper PMC4267758 (Journal of molecular biology, 2014).
“Also recorded” adds a separate entry of the source. Like-named read-outs stand apart in the source and are kept apart here. Where no end group is shown, it is not given here. The star is where a group is joined. MTSL = methane thiosulphonate spin label, CC1(C)C=C(CS*)C(C)(C)N1[O]

What was measured:
FAK-FAT = conditions: ref [39] (b5), [39], [40]; cited from earlier work
Pyk2-FAT [1] = assay: NMR titration / chemical shift perturbation of 15N-labeled Pyk2-FAT; format: binding, human; conditions: 15N-HSQC/TROSY titration, Pyk2-FAT:ligand 1:0.2 to 1:2, 20 mM MES, pH 6.2, 305K
How it was run: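 15N-labeled Pyk2-FAT (400–500 μM in 20 mM MES, pH 6.2) titrated at 305 K with chicken LD peptides at protein:peptide ratios of 1:0.2 to 1:2. Peptide stocks were in dialysis buffer, pH readjusted to 6.2. 15N-HSQC spectra recorded at 600/800 MHz. Weighted shift Δav = [(ΔH² + (ΔN/5)²)/2]^1/2. For PRE, MTSL-labeled peptides were added at 1:0.2 and Iox/Ired taken after ascorbate reduction.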

Pyk2-FAT [2] = assay: Sedimentation equilibrium AUC; format: binding, human; conditions: AUC-SE; for Kd: two site hetero-association model (A+B+B↔ABB), 1:2 Pyk2-FAT to peptide, 20 mM MES, pH 6.2, 4 °C, Monte Carlo error, 500 iterations, confidence level 0.68
How it was run: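 Sedimentation equilibrium at 4 °C in 20 mM MES, 50 mM NaCl, pH 6.2. Rotor speeds 18.4, 26.9 and 46k rpm, equilibrium reached at 30, 26 and 18 h. Loading 35–96 μM. Absorbance read at 280 and 230 nm, 0.001 cm radial steps, 20 replicates per point. Global least-squares fit across speeds to the A+B+B↔ABB model.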

Pyk2-FAT [3] = assay: H/D exchange NMR of Pyk2-FAT complexes; parameters: species or system human; conditions: H/D exchange in D2O, fast 15N-HSQC, up to 10 h
How it was run: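 15N-labelled Pyk2-FAT complexes (400–500 μM, 20 mM MES pH 6.2) were lyophilized and rehydrated in D2O. FAST 1H-15N HSQC spectra were recorded at intervals up to 10 h at 305 K. HSQC spectra in H2O before and after exchange checked structural integrity.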

Pyk2-FAT [4] = assay: Isothermal titration calorimetry; format: binding, human
How it was run: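 Human Pyk2 FAT domain (residues 871–1005) with an N-terminal His6 tag, expressed in E. coli BL21(DE3) and purified by Ni-affinity then gel filtration. The cell held 10 μM protein in 20 mM MES, pH 6.2. The syringe held chicken paxillin LD-motif peptides (100 μM) or the His-tagged paxillin 133–290 fragment (50 μM). Solutions degassed; 2 μl injections, 120 s apart, at 25°C. Ligand-into-buffer heats subtracted. Fits used one-site or two-site sequential models. Run in duplicate.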

Pyk2-FAT [5] = assay: Steady-state 1H-15N heteronuclear NOE; parameters: species or system human; conditions: 600 MHz, 305 K; relative to free Pyk2-FAT, loop regions
How it was run: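 Steady-state 1H-15N heteronuclear NOE was measured at 600 MHz, 305 K on 15N-labelled Pyk2-FAT, free and bound to LD-motif peptide. Protein was at 400–500 μM in 20 mM MES pH 6.2. NOE values were taken as peak-intensity ratios of 1H-saturated to unsaturated spectra.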

[6] = test system: FAT-like domain from G-protein-coupled receptor kinase-interacting protein 1 (GIT1); conditions: ref [41]; cited from earlier work
Pyk2-FAT [7] = assay: Co-crystal structure with Pyk2-FAT; format: binding, human; conditions: PDB 4R32, 3.5 Å, one at H1/H4, one at H2/H3
Pyk2-FAT [8] = assay: Reverse NMR titration: unlabeled Pyk2-FAT added to 15N-labeled paxillin ligand; format: binding, human; conditions: 1H-15N HSQC/TROSY, ratios up to 1:2, 20 mM MES, pH 6.2
How it was run: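 Unlabelled Pyk2-FAT was titrated into a 15N-labelled ligand in 20 mM MES pH 6.2, with 15N-1H HSQC spectra at 600/800 MHz and 305 K. Ligands were an expressed chicken paxillin 139–163 peptide or His-tagged chicken paxillin 133–290. […] Ratios were 1:0.2–1:2.0.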

Pyk2-FAT [9] = assay: Paramagnetic relaxation enhancement; format: binding, human; conditions: PRE, MTSL-labeled peptide, Pyk2-FAT:peptide 1:0.2, 20 mM MES, pH 6.2
How it was run: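 Single-cysteine peptide variants in 20 mM phosphate pH 7.2 were reacted with fivefold molar excess MTSL for 8 h at room temperature. They were HPLC-repurified, lyophilized and redissolved in 20 mM MES pH 6.2, then added to uniformly 15N-labelled Pyk2-FAT. The reduced reference used fivefold molar excess ascorbic acid for 1 h. Per-residue Iox/Ired peak-intensity ratios were computed, excluding prolines and overlapped peaks.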

## LD2: paxillin derived peptide LD2 (chicken paxillin; residues 139–163), chemically synthesized (GSNLSELDRLLLELNAVQHNPPSGF)
FAK-FAT
  preferred binding site on FAK-FAT: specifically recognizes the H1/H4 site of FAK-FAT; also recorded: preferentially binds to the helices H1 and H4 interface (H1/H4) site
Pyk2-FAT [1]
  binding sites / site preference on Pyk2-FAT by NMR: H2/H3 is the stronger binding site
Pyk2-FAT [2]; 1:2 stoichiometry, two-site hetero-association model
  global free energy difference between first and second sites (ΔGAB and ΔGABB): -3.18 kJ/mol
Pyk2-FAT [2]; single site hetero-association model, T = 277.149994K, RT = 0.551kcal/mol
  Delta G, single site (1:1): -31.8 kJ/mol
Pyk2-FAT [2]; two site hetero-association model, first site, T = 277.149994K, RT = 0.551kcal/mol
  Delta G, first binding site (1:2): -31.2 kJ/mol
Pyk2-FAT [2]; two site hetero-association model, second site, T = 277.149994K, RT = 0.551kcal/mol
  Delta G, second binding site (both occupied): -28 kJ/mol
Pyk2-FAT [2]; read-out: KAB (first site), 1:2 stoichiometry
  Kd: 1.32 ± 0.02 µM
Pyk2-FAT [2]; read-out: KABB (second site), 1:2 stoichiometry
  Kd: 5.3 ± 0.12 µM
Pyk2-FAT [3]
  amide H/D exchange protection of Pyk2-FAT in complex: residues from H2/H3 and H1/H4 were protected even after 10 hrs
Pyk2-FAT [4]; discussion statement, H1/H4 versus H2/H3
  relative binding at H1/H4 and H2/H3 sites of Pyk2-FAT: binds to both H1/H4 and H2/H3 sites of Pyk2-FAT equally well
Pyk2-FAT [4]; from ITC and AUC studies
  affinity preference for H2/H3 site over H1/H4 site of Pyk2-FAT: 5 fold
Pyk2-FAT [5]
  steady-state 1H-15N NOE of Pyk2-FAT amides upon ligand binding: significantly increased relative to free Pyk2-FAT
[6]
  binding site on GIT1 FAT-like domain: located exclusively at the H1/H4 surface
Pyk2-FAT [7]
  peptide molecules bound per Pyk2-FAT in crystal: two LD2 peptides bind to one molecule of Pyk2-FAT
Pyk2-FAT [8]
  effect of unlabeled Pyk2-FAT on resonances of 15N-labeled ligand: most of the LD2 resonances were broadened beyond detection

## LD2MTSL: methane thiosulphonate (MTSL)-derivatized LD2 peptide (GSNLSELDRLLLELNAVC(MTSL)HNPPSGF)
Pyk2-FAT [9]
  H2/H3 residues of Pyk2-FAT affected by spin-labeled peptide: residues from H2/H3 disappeared or showed reduced intensity
